For data set [1], the system named is Middle East respiratory syndrome-related coronavirus. In words: Antiviral activity against MERS-CoV infected in African green monkey Vero cells assessed as inhibition of viral infection by measuring reduction in spike protein level by immunofluorescence microscopic analysis. The data set is classed as functional, organism-based.
The target in another data set is CYP2C9 (Homo sapiens, UniProt P11712). In words: Inhibition of CYP2C9 (unknown origin) at 10 uM relative to control. The data set is classed as ADME.
CYP2C9, sequence (P11712 whole entry): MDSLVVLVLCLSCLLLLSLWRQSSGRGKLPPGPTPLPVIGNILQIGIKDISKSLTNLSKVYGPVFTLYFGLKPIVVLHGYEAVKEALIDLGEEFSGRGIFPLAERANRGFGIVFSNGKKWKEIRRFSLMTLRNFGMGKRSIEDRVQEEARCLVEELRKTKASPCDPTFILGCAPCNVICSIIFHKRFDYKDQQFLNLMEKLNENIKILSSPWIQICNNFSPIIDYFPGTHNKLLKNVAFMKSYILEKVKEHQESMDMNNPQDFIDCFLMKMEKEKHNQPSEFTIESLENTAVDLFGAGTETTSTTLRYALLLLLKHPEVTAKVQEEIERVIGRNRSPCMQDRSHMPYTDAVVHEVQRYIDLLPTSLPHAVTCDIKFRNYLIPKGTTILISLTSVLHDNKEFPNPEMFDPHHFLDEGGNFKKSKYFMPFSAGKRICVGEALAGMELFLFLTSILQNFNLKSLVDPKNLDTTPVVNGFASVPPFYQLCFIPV
The target of another data set is T1, CYP1A2 (Homo sapiens, UniProt P05177).
T1 sequence (P05177 whole entry): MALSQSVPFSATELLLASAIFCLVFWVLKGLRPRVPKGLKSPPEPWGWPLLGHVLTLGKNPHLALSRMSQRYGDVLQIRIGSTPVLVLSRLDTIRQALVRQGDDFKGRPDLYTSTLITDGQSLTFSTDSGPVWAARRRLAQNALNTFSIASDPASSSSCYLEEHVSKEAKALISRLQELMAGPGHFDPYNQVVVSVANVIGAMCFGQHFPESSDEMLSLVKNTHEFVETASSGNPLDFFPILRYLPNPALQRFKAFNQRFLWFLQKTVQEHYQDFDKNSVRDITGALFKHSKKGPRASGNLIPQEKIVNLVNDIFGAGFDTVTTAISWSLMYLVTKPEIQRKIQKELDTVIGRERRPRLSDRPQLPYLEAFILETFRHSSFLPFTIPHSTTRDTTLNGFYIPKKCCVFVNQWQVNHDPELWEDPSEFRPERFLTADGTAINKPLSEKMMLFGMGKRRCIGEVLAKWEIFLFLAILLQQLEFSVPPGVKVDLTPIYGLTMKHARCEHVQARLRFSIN
In words: Inhibition of CYP1A2 (unknown origin) at 10 uM relative to control. The data set is classed as ADME.

In the next data set the test system is HFL1. In words: Cytotoxicity against human HFL-1 cells. The data set is classed as cell-based.
A short description of data set [2]: Stability in rat microsomes assessed as as parent compound remaining after 30 mins. Type of data set: ADME, Microsome. The conditions noted are these: read-out: Stabilty. Summed up: (§1)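 Liver microsomes from human, mouse and rat were used. The read-out is percent of parent compound remaining after 30 min incubation.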
The nature of data set [3]: Stability in mouse microsomes assessed as as parent compound remaining after 30 mins. The conditions noted are these: read-out: Stabilty. The data set is classed as ADME, Microsome. In short, it runs like this: as §1
A further data set deals with hERG (KCNH2) (Homo sapiens, UniProt Q12809). In words: Inhibition of human ERG at 10 uM relative to control.
hERG (KCNH2), sequence (Q12809 whole entry): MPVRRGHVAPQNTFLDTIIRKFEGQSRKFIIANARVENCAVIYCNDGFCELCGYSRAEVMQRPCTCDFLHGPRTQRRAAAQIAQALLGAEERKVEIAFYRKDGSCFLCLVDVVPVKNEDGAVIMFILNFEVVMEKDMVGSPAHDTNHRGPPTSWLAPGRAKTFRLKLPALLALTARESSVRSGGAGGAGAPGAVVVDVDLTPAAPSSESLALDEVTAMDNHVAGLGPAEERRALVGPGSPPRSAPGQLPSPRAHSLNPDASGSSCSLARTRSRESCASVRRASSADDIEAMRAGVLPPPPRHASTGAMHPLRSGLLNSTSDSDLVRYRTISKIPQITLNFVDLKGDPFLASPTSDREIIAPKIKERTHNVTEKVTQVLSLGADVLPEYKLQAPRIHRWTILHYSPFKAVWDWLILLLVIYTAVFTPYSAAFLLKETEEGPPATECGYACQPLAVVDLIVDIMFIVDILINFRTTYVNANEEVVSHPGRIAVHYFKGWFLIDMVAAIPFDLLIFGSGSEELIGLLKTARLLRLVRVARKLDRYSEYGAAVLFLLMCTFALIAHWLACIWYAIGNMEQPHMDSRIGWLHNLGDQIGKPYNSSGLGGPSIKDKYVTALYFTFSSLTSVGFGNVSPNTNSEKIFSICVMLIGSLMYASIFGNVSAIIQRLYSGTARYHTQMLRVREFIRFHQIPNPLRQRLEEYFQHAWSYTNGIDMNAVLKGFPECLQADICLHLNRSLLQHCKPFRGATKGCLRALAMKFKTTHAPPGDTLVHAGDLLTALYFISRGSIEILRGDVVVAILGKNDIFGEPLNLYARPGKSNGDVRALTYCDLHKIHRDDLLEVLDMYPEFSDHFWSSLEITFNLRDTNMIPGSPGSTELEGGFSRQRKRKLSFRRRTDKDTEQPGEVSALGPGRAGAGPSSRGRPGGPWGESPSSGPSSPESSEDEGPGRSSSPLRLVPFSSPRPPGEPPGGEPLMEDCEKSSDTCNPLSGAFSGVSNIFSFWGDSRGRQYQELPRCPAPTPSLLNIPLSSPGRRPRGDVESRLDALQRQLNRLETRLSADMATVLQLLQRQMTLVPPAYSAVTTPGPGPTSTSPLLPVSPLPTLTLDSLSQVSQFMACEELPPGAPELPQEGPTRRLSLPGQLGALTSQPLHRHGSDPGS
Data set [4] can be described thus: Stability in human microsomes assessed as as parent compound remaining after 30 mins. Type of data set: ADME, Microsome. The conditions noted are these: read-out: Stabilty. Summed up:
as §1

Data set [5] in a line: Oral bioavailability in rat at 10 mg/kg. Type of data set: ADME, organism-based. The conditions noted are these: in vivo. Summed up:
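Rats received oral dosing at 10 mg/kg alongside intravenous dosing at 2 mg/kg. Values are the mean of experiments using three rats.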

The test system of the next data set is Vero. In words: Cytotoxicity against African green monkey Vero cells assessed as reduction of cell viability by WST-1 assay. The data set is classed as cell-based. The conditions noted are these: chlorocebus sabaeus. A general note: Formazan colour is commonly taken as a measure of viable cells.
A short description of data set [6]: Cytotoxicity against mouse NIH3T3 cells. The data set is classed as cell-based.
A further data set has as its target CYP3A4 (Homo sapiens, UniProt P08684). In words: Inhibition of CYP3A4 (unknown origin) at 10 uM relative to control. Type of data set: ADME.
A short description of data set [7]: Cytotoxicity against CHO-K1 cells. The data set is classed as cell-based, Cricetulus griseus. To be noted: chinese hamster.
Data set [8] can be described thus: Selective index, ratio of CC50 for African green monkey Vero cells to IC50 for MERS-CoV infected in African green monkey Vero cells.
Data set [9] can be described thus: Cytotoxicity against mouse NCTC clone 929 cells. The data set is classed as cell-based.
Data set [10] can be described thus: Selective index, ratio of CC50 for African green monkey Vero cells to IC50 for SARS-CoV-2 infected in African green monkey Vero cells.
The next data set deals with CYP2C19 (Homo sapiens, UniProt P33261). In words: Inhibition of CYP2C19 (unknown origin) at 10 uM relative to control. The data set is classed as ADME.
CYP2C19, sequence (P33261 whole entry): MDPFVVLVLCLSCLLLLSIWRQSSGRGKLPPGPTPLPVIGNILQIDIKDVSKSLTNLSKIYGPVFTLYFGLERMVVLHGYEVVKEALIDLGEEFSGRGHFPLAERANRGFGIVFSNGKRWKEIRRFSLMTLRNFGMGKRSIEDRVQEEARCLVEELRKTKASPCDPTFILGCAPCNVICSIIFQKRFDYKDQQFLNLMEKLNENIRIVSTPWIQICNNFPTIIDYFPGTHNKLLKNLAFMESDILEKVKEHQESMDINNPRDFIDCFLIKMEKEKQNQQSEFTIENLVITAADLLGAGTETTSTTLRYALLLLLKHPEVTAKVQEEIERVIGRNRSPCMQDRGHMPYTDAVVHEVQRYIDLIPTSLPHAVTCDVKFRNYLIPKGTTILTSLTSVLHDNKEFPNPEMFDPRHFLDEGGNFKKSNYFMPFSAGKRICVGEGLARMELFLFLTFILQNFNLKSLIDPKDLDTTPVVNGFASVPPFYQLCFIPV
A further data set deals with CYP2D6 (Homo sapiens, UniProt P10635). In words: Inhibition of CYP2D6 (unknown origin) at 10 uM relative to control. The data set is classed as ADME.
CYP2D6, sequence (P10635 whole entry): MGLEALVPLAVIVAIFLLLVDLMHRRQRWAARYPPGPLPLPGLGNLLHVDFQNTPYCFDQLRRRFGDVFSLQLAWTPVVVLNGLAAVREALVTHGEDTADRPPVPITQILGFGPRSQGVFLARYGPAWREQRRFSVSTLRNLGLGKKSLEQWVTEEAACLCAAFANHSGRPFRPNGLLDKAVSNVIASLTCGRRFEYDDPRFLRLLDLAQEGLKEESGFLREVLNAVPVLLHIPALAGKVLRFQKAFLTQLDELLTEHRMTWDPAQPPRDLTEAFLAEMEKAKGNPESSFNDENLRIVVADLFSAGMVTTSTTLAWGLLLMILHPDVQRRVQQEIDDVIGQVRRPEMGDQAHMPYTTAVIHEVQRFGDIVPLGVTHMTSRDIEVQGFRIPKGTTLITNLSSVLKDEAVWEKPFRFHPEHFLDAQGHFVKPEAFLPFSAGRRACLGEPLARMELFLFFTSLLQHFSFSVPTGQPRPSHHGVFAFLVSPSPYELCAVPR
The test system of a further data set is SARS-CoV-2. In words: Antiviral activity against SARS-CoV-2 infected in African green monkey Vero cells assessed as inhibition of viral infection by measuring nucleocapsid protein level by immunofluorescence microscopic analysis. The data set is classed as functional, organism-based. To be noted: Severe acute respiratory syndrome coronavirus 2, Vero.
Data set [11] can be described thus: Half life in rat at 5 mg/kg, iv. The conditions noted are these: in vivo. The data set is classed as ADME, organism-based.
The nature of data set [12]: Half life in rat at 10 mg/kg, po. The data set is classed as ADME, organism-based. To be noted: in vivo. Summed up: (§2)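 Rats were dosed orally at 10 mg/kg. Values are the mean of experiments using three rats.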
Data set [13] in a line: AUC in rat at 10 mg/kg, po. Type of data set: ADME, organism-based. Set-up: dose 10 mg/kg. The conditions noted are these: in vivo. In short, it runs like this: as §2
A short description of data set [14]: Protein binding in rat plasma at 5 uM. The data set is classed as ADME, cell-free.
A short description of data set [15]: AUC in rat at 5 mg/kg, iv. Also on record: dose 5 mg/kg. To be noted: in vivo. The data set is classed as ADME, organism-based.
A short description of data set [16]: Clearance in rat at 5 mg/kg, iv. To be noted: in vivo. The data set is classed as ADME, organism-based.
The nature of data set [17]: Tmax in rat at 10 mg/kg, po. Type of data set: ADME, organism-based. To be noted: in vivo. In short, it runs like this: as §2
The nature of data set [18]: Volume of distribution at steady state in rat at 5 mg/kg, iv. The data set is classed as ADME, organism-based. The conditions noted are these: in vivo, read-out: Vdss.

CYP3A4, sequence (P08684 whole entry): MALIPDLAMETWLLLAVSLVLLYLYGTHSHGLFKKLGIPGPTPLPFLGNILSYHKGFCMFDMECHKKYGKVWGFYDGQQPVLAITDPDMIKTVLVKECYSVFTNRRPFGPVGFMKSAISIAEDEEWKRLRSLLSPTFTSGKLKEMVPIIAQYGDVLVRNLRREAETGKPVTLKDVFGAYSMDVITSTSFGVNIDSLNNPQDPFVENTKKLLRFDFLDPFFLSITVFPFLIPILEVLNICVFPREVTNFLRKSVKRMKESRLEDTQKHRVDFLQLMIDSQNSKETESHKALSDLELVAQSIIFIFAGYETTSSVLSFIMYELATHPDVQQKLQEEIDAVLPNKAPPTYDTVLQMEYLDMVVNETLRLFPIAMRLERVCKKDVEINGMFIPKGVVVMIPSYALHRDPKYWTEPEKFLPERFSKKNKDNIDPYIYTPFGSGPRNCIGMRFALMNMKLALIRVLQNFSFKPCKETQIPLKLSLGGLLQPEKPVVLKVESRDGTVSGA

One may read the IC50 as the concentration that gives 50% inhibition. A word on the inhibition: it is the relative decrease from the control value, in per cent. Broadly, the CC50 is the concentration that lowers cell viability or growth by half. In general, bioavailability refers to the share of a dose that reaches the circulation, judged against a reference dose that is usually intravenous. Turning to `O=c1[nH]c(Nc2cc(Cl)cc(Cl)c2)nc2cc(Cl)ccc12`, the 50% inhibitory concentration (IC50) in data set [1] came to 0.93 µM; with SARS-CoV-2 it was 0.23 µM. Moreover, the inhibition at 10 µM is 18% on CYP2C9; 15% against CYP1A2; 38% at hERG (KCNH2); 32% at CYP3A4; less than 1% against CYP2C19; 20% against CYP2D6. In addition, the CC50 with HFL1 was 7.5 µM; in the data set with Vero it was greater than 25 µM; in [6] it was greater than 100 µM; in [7] it was 11 µM; in data set [9], 31 µM. Moreover, the remaining at 0.5 h came out at 105% in data set [2], 112% in [3] and 99% in data set [4]. This compound yielded a bioavailability in [5] of 15.6%. Besides, the “Ratio CC50/IC50” value turned out to be 27 in data set [8] and 110 in data set [10].

One may read the half-life as the time in which the quantity being followed falls by half. Broadly, the AUC is concentration integrated over time. A word on the clearance: it is the rate of elimination divided by the concentration. As a reminder, the Tmax is the time at which the peak concentration occurs. Regarding `O=c1[nH]c(Nc2cc(Cl)cc(Cl)c2)nc2cccc(O)c12`, the IC50 in data set [1] was 1.02 µM; in the data set with SARS-CoV-2 it was 0.15 µM. In addition, the inhibition at 10 µM against CYP2C9 was determined as 34%; on CYP1A2, 65%; against hERG (KCNH2), 28%; against CYP3A4, 65%; at CYP2C19 it was 12%; on CYP2D6, 46%. Besides, the half-life was 9.2 h in [11] and 42 h in data set [12]. Besides, the CC50 is 9.6 µM with HFL1; greater than 25 µM with Vero; 60 µM in [6]; 28 µM in data set [7]; 27 µM in [9]. The remaining at 0.5 h in data set [2] is 54%; in data set [3], 42%; in [4] it was 55%. The figures for the AUC in data set [13] and in [15] were 1010 ng·h/mL and 6500 ng·h/mL, respectively. The compound also yielded a bioavailability in data set [5] of 7.8%. In [14], this compound displayed a PPB of 97%. For the same compound, the “Ratio CC50/IC50” value is 25 in data set [8] and 168 in [10]. The compound also showed a clearance in data set [16] of 11.2 mL/min/kg. The Tmax in [17] was 1 h. Moreover, the Vd in [18] was 6.8 L/kg.
